{"source": "PubChem BioAssay AID588745", "about": "(Vanderbilt Specialized Chemistry Center, 2011)", "note": "Calls of active or inactive are those of the source.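 How the source made its calls: active means compounds whose response rose with dose, given a half-maximal potency and peak effect versus acetylcholine; inactive means the rest.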", "data": [{"biological_target": "Muscarinic acetylcholine receptor M3 (Homo sapiens) (UniProt P20309)", "assay": "M3 positive allosteric modulation, counter-screen, dose response, counter-screen, human, CHO cells, calcium fluorescence (AID 588745)", "conditions": "CHO hM3 cells, Fluo-4 calcium fluorescence, PAM mode; series mostly up to 30 µM", "in_short": "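Test system: CHO cells stably expressing human M3 muscarinic receptor / Probe or stimulus: ACh EC20 followed by ACh EC80 / Times: compound 144 s before EC20 ACh, EC80 ACh 86 s later, 37 °C / Signal: Fluo-4 calcium fluorescence / Control set: wells with maximal 1 mM acetylcholine for normalization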", "values": [{"smiles": "Cc1nc2sc(C(=O)NCc3ccncc3)c(N)c2c(C)c1Cl", "outcome": "inactive"}, {"smiles": "Cc1nc2sc(C(=O)NC3CC3)c(N)c2c(C)c1Cl", "outcome": "inactive"}, {"smiles": "Cc1nc2sc(C(=O)NCc3ccc4c(c3)OCO4)c(N)c2c(C)c1Cl", "outcome": "inactive"}, {"smiles": "Cc1nc2sc(C(=O)NCc3cccnc3)c(N)c2c(C)c1Cl", "outcome": "inactive"}, {"smiles": "Cc1nc2sc(C(=O)NCc3nccs3)c(N)c2c(C)c1Cl", "outcome": "inactive"}, {"smiles": "Cc1nc2sc(C(=O)NCCc3ccncc3)c(N)c2c(C)c1Cl", "outcome": "inactive"}, {"smiles": "Cc1nc2sc(C(=O)NCc3ccccc3)c(N)c2c(C)c1Cl", "outcome": "inactive"}, {"smiles": "Cc1nc2sc(C(=O)NCc3ccncn3)c(N)c2c(C)c1Cl", "outcome": "inactive"}, {"smiles": "Cc1nc2sc(C(=O)NCc3cccc(F)c3F)c(N)c2c(C)c1Cl", "outcome": "inactive"}]}]}
